This note sets out measurements from ChEMBL document CHEMBL3739295, “Cadinane-Type Sesquiterpenoids from Heterotheca inuloides: Absolute Configuration and Anti-inflammatory Activity” (J Nat Prod, 2015).

Molecules are shown by their SMILES. Active and inactive are the calls of the source. No cut-off for these calls is given here.

In experiment [1] the test system is Mus musculus. Briefly: Anti-inflammatory activity in TPA-induced mouse ear edema model assessed as inhibition of ear edema at 1 umol/ear. The format is functional. The essentials:
(§1)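 In vivo 12-O-tetradecanoylphorbol 13-acetate (TPA)-induced ear edema in mice. Animals were handled under Mexican Official Norm MON-062-Z00-1999.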

Experiment [2] relates to Mus musculus. The experiment is described as follows: Anti-inflammatory activity in TPA-induced mouse ear edema model assessed as inhibition of ear edema. The format is functional, organism-based. The essentials:
as §1

As for `Cc1cc2c(C(C)C)ccc(C=O)c2cc1O`, the “inhibition (INH)” value in experiment [1] is given as 43.14%. The IC50 in experiment [2] was greater than 228 µg.

Turning to `COc1c(C(C)C)cc(C)c2ccc(C)cc12`, the “inhibition (INH)” value in experiment [1] worked out at 15.32%. Further, the IC50 in experiment [2] is greater than 1 µmol.

Turning to `CC1=CC[C@H](C(C)C)[C@H]2C=C(C(=O)O)CC=C12`, the inhibition result in experiment [1] is “inactive”. Moreover, the IC50 in experiment [2] was greater than 1 µmol.

In the case of `CC(C)[C@H]1CC[C@@](C)(O)c2ccc(C(=O)O)cc21`, the inhibition result in experiment [1] is “Active”. The IC50 in experiment [2] is greater than 1 µmol.

As for `CC1=C2CCC(C(=O)O)=C[C@@H]2[C@@H](C(C)C)CC1`, in experiment [1], the “inhibition (INH)” value worked out at 21.51%. The IC50 in experiment [2] was greater than 1 µmol.

In the case of `CC1=C[C@](O)(C(C)C)C(=O)c2cc(C)c(O)cc21`, in experiment [1], the inhibition result was “Active”. The IC50 in experiment [2] was greater than 1 µmol.

With `CC1=CC[C@H](C(C)C)c2cc(C(=O)O)ccc21`, the “inhibition (INH)” value in experiment [1] was 12.93%. In addition, in experiment [2], the IC50 was greater than 1 µmol.

Consider `Cc1ccc2c(c1)C(=O)C(C(C)C)=C[C@@]2(C)O`, for which, in experiment [1], the inhibition result is “Active”. Besides, the IC50 in experiment [2] is greater than 1 µmol.
